# Screens (PubChem)
# CAL PDZ FP-1 – inhibitors of human CAL PDZ peptide binding; Q9HD26; purified CAL PDZ, TMR-peptide fluorescence polarization, 1 h; inhibition, % at 20 µM; actives 0.02% (n = 330,000); AID 504414;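 active = highest replicate inhibition of at least 40%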;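 note: plate controls were DMSO neutral control wells for no effect and unlabeled competitor peptide control wells for full effect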
#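 Read-out basis: mP drop reported as inhibition | Assay system: Tagged CAL PDZ protein CerCALP, purified | Benchmarks: Unlabelled peptide for full inhibition, DMSO wells as neutral | Schedule: 1 h incubation at room temperature before polarization reading | Buffer or medium: Sodium phosphate/NaCl buffer pH 7.4 with TCEP, IgG, Thesit | Doses: Single point, 20 µM | Measured by: Fluorescence polarization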
# RAD54 inh – RAD54 (human) branch migration inhibition; RAD54 Holliday junction branch migration, FAM/BHQ fluorescence; inhibition, % at 10.4 µM; actives 0.14% (n = 360,000); AID 602329;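 active = mean normalized replicate activity at least 40 and at least half of replicates scoring 40 or more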;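 note: 0% = median of neutral control wells and 100% = median of positive control wells; inhibitors cause a drop in the FAM fluorescence signal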
# PDI inh – blocks human protein disulfide isomerase activity | PDI insulin aggregation turbidity, A650, 90 min | actives 0.052% (n = 350,000) | inhibition, % at 10 µM;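 active = mean inhibition across replicates of 30% or more, whatever share of single replicates reach that level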
# Target sequence (P07237 whole entry, looked up): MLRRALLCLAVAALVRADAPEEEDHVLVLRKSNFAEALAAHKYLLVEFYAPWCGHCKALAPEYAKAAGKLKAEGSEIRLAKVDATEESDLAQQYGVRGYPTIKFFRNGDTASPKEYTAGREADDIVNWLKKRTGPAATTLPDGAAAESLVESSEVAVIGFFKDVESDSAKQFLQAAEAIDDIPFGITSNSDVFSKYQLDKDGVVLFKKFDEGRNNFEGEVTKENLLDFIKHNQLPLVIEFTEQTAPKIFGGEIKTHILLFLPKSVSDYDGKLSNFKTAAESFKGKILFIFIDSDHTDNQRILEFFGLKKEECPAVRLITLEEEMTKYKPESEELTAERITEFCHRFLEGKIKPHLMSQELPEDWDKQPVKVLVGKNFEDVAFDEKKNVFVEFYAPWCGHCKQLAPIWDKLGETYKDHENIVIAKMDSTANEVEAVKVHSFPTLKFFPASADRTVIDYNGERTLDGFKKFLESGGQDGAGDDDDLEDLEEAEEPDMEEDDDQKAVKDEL
# RAD52 inh – inhibitors of human RAD52 DNA annealing. inhibition, % at 18.7 µM. recombinant RAD52 DNA annealing, FRET fluorescence. actives 0.46% (n = 360,000). AID 651710;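 active = every replicate showing at least 50% inhibition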
# CAL PDZ FP-2 – blocks peptide binding to the human CAL PDZ domain | Q9HD26 | purified CAL PDZ, TMR-peptide fluorescence polarization, 1 h | actives 0.92% (n = 300,000) | AID 602252 | inhibition, % at 24.9 µM;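 active = mean inhibition of at least 30% with at least half of replicates also reaching 30%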;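 note: 0% = DMSO neutral control and 100% = excess unlabeled competitor peptide PRC23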
# ERp5 inh – blocks human ERp5 reductase activity on insulin | actives 0.05% (n = 350,000) | Q15084 | inhibition, % at 9.99 µM | ERp5 insulin aggregation, absorbance 650 nm, 90 min;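 active = mean replicate inhibition above about 25%, with every replicate also reaching it, limit read from the data, passing the limit was not always enough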
# Numbers without * were called inactive; · = not tested or not shown; ! = not active in a repeat. Shown are actives, neighbours in structure and some others; about 1% of the full set was active somewhere.
SMILES,CAL PDZ FP-1,RAD54 inh,PDI inh,RAD52 inh,CAL PDZ FP-2,ERp5 inh
CC1CN(C(=O)c2cccc(S(=O)(=O)Nc3cc(Cl)ccc3Cl)c2)CC(C)O1 (centres undefined),-1,·,1,-9,79*,0
C[C@@H]1CN([C@H](C)CO)C(=O)c2cc(C#C[C@@H](C)O)cnc2O[C@H]1CN(C)C(=O)Cc1ccncc1,·,-5,·,-13,·,-3
CC1CCc2c(sc3nc(CSc4nnnn4C)[nH]c(=O)c23)C1 (centres undefined),-2,8,-6,-38,60*,1
C[C@H](CO)N1C[C@H](C)[C@H](CN(C)Cc2ccccc2)Oc2c(NS(=O)(=O)c3cn(C)cn3)cccc2C1=O,·,-1,·,-1,·,1
C[C@H](O)C#Cc1cnc2c(c1)C(=O)N([C@@H](C)CO)C[C@H](C)[C@H](CN(C)CC1CCCCC1)O2,·,12,·,-3,·,32*
O=C(Nc1ccc(N2CCN(C(=O)c3ccco3)CC2)cc1)c1cc(Br)ccc1Cl,-1,-6,-1,-21,49*,8
COc1ccc2c3c(n(C)c2c1)[C@H](CO)N(C(=O)NC(C)C)CC31CN(CC2CC2)C1,·,·,·,3,·,0
O=C(NCc1cccnc1)c1ccc(NC(=O)c2ccco2)cc1,-1,-5,-19,·,135*,·
O=C(CSc1nncs1)Nc1cc(S(=O)(=O)N2CCOCC2)ccc1N1CCCC1,-2,·,15,-2,-3,3
CCOC(=O)C1=C(C)C/C(=N\NC(=O)c2ccccc2O)CC1,-1,·,-8,-10,86*,0
O=C(C1CCC1)N1CC2(C1)[C@@H](c1ccccc1)[C@@H](CO)N2CCC(F)(F)F,·,·,·,18,·,1
Cc1noc(C)c1NC(=O)N(C)C[C@H]1Oc2ccc(NC(=O)Cc3ccccc3)cc2CC(=O)N([C@@H](C)CO)C[C@@H]1C,·,-8,·,77*,·,-4
O=C(C[C@@H]1C=C[C@@H](NC(=O)CN2CCOCC2)[C@H](CO)O1)NCCc1ccncc1,·,·,·,-1,·,2
CC(=O)N(C)C[C@@H]1Oc2cc(-c3ccc(C)cc3)ccc2S(=O)(=O)N([C@H](C)CO)C[C@H]1C,·,-6,·,12,·,1
CCC(=O)N1CC2(CCN(Cc3cncnc3)CC2)c2c([nH]c3cc(OC)ccc23)[C@H]1CO,·,·,·,5,·,-3
Brc1ccc(-c2noc(C3CCCCC3)n2)cc1,-1,·,10,-7,107*,6
O=C(O)Cn1c2ccccc2c2nc3ccccc3nc21,·,14,-3,·,·,·
CC(=O)c1ccc(OCC(O)CNCc2ccc3c(c2)OCO3)cc1 (centres undefined),-2,·,12,-23,42*,4
Cc1ccc(S(=O)(=O)Nc2ccc3c(c2)C(=O)N([C@@H](C)CO)C[C@H](C)[C@H](CN(C)S(=O)(=O)c2c(C)noc2C)O3)cc1,·,-1,·,9,·,5
Cc1ccccc1S(=O)(=O)N1CCCCN2[C@@H](CO)[C@@H](c3ccc(-c4ccccc4)cc3)[C@@H]2C1,·,-1,·,-30,·,-3
COc1cccc(CN2C[C@@H]3N[C@H](C2)C3c2ccc(-c3ccccc3OC)cc2)c1 (some centres undefined),·,·,·,51*,·,1
Nn1c(Cc2ccccc2)nnc1Cc1ccccc1,1,2,-2,-17,54*,7
COc1ccc(-c2nnc(SCC(=O)Nc3ccccc3OC)o2)cc1,-3,4,-2,0,·,2
COCCNC(=O)C(=O)NCCN1CCNCC1,0,·,0,1,88*,-1
O=S(=O)(c1ccc(Br)cc1)N1CCN=C1SCc1cccnc1,-1,·,-2,-8,45*,-1
SMILES,CAL PDZ FP-1,RAD54 inh,PDI inh,RAD52 inh,CAL PDZ FP-2,ERp5 inh
CSc1ccccc1OCc1cc(C(=O)N2CCN(c3ccccc3)CC2C)no1 (centres undefined),0,-1,3,-30,69*,-3
COc1ccc2c3c(n(C)c2c1)[C@H](CO)NCC31CN(CC2CC2)C1,·,·,·,62*,·,-12
COc1cccc(CN(C)C(=O)CN2C(=O)NC(c3ccccc3)(c3ccccc3)C2=O)c1,0,-1,7,-11,79*,1
COc1ccc(S(=O)(=O)Nc2ccc3c(c2)C(=O)N([C@@H](C)CO)C[C@@H](C)[C@H](CN(C)C)OCCCC[C@@H](C)O3)cc1,·,4,·,-18,·,-2
C[C@@H]1CCCCO[C@@H](CN(C)Cc2ccccc2)[C@H](C)CN([C@H](C)CO)C(=O)c2cc(NC(=O)c3ccncc3)ccc2O1,·,7,·,13,·,-5
CCOc1ccc(N2CC(C(=O)Nc3cccc(S(=O)(=O)N4CCCC4)c3)CC2=O)cc1 (centres undefined),-4,·,8,11,-6,-3
COc1cc(/C=N/NC(N)=S)cc(Br)c1OCc1ccccc1F,-1,·,0,·,124*,·
COc1ccc(C#Cc2ccc([C@H]3[C@H](CO)N4CCCCN(C)C[C@@H]34)cc2)cc1,·,3,·,63*,·,1
COc1cccc(CN(C)C[C@H]2OCc3cn(nn3)CCCC(=O)N([C@@H](C)CO)C[C@@H]2C)c1,·,-1,·,-1,·,-3
O=C(NCCN1CCOCC1)c1cccc(S(=O)(=O)Nc2cc(Cl)ccc2Cl)c1,-1,6,-5,-4,-2,5
Cc1ccc(S(=O)(=O)NC2CCN(Cc3cccc(OCCO)c3)CC2)cc1,·,-21,·,51*,·,-1
C[C@@H]1CCCCO[C@H](CN(C)S(=O)(=O)c2ccc(F)cc2)[C@H](C)CN([C@@H](C)CO)C(=O)c2cc(NC(=O)Nc3ccccc3)ccc2O1,·,-10,·,·,·,·
O=S(=O)(c1ccc(F)cc1)N1CCN(c2ncccn2)CC1,0,·,-3,-8,-4,3
Cc1ccc2[nH]c(=O)c(CN(Cc3cccs3)S(=O)(=O)c3ccc4c(c3)OCCO4)cc2c1,-2,·,4,-3,34*,2
Oc1ccc(/C=C/c2nc(-c3ccccc3O)n(-c3ccccc3)n2)cc1,-1,0,48*,·,·,·
Nc1nc2c(ncn2[C@@H]2O[C@H](CNCc3ccc(F)c(N4CCOCC4)c3)[C@@H](O)[C@H]2O)c(=O)[nH]1,·,-13,·,-9,·,-6
COc1cccc(/C=C2\SC(=S)N(CCC(=O)NCCc3ccc(O)cc3)C2=O)c1,0,2,11,-5,80*,7
O=C(CSc1nc2cccnc2n1Cc1ccccc1)NCc1ccco1,·,-2,-6,·,65*,·
CC(=O)c1cc(Cl)ccc1OCC(=O)Nc1cccc(S(=O)(=O)N2CCCC2)c1,-1,·,-7,-12,50*,0
Cc1cc(C(=O)COC(=O)c2ccc(Cl)c(S(N)(=O)=O)c2)c(C)n1C1CC1,-1,3,3,-25,41*,11
CN(C)CC#Cc1ccc([C@H]2[C@H]3CN(CC4CCOCC4)CCCCN3[C@H]2CO)cc1,·,-11,·,38,·,-2
Cc1nn(-c2ccccc2)c(C)c1NC(=O)COC(=O)c1ccc(Cl)c(S(N)(=O)=O)c1,1,-6,0,-17,65*,4
CC(/C=N/NC(=O)c1nnn(-c2nonc2N)c1CN(C)C)=C\c1ccco1,-2,-15,5,-33,·,·
